Data on five compounds can be found in ChEMBL document CHEMBL3872208, “Synthesis and pharmacological characterization of novel N-(trans-4-(2-(4-(benzo[d]isothiazol-3-yl)piperazin-1-yl)ethyl)cyclohexyl)amides as potential multireceptor atypical antipsychotics” (Eur J Med Chem, 2016).

Activity calls are given as the source filed them. The rule behind the calls is not given here.

The target in data set [1] is T1, 5-hydroxytryptamine receptor 2A (Homo sapiens, UniProt P28223). To be noted: CHO-K1, 10 uM.
Data set [2] addresses T2, 5-hydroxytryptamine receptor 1A (Homo sapiens) (UniProt P08908).
T2 sequence (whole entry): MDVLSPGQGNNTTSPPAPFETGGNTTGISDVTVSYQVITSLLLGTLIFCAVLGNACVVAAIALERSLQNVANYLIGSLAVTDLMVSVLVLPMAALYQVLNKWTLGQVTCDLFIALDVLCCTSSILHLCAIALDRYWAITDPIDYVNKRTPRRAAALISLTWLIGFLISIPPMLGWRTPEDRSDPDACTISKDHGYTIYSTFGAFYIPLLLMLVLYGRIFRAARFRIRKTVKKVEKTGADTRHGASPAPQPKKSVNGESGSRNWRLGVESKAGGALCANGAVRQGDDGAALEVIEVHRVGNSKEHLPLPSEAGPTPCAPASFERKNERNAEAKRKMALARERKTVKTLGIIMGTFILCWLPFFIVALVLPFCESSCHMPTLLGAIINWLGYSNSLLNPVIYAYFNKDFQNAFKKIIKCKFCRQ
To be noted: CHO-K1, 10 uM.

Data set [3] has as its system Rattus norvegicus. The experiment in a line: Toxicity in Sprague-Dawley rat assessed as cataleptogenic effect by measuring time spent in cataleptic position at 1 to 10 mg/kg, po measured after 0.5 to 2 hrs. The data set is classed as organism-based. The note with it: in vivo. The method in brief:
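Male SD rats (180–250 g, n = 7) dosed orally at 1.0, 3.0 or 10.0 mg/kg. Forepaws placed on a bar 0.9 cm in diameter, 11 cm high, at 30, 60 and 120 min after dosing. Time held is expressed as a percentage of the 60 s maximum (mean ± SEM).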

The test system of data set [4] is Rattus norvegicus. Description: Reversal of PCP-induced hyperlocomotion activity in ip dosed Sprague-Dawley rat pretreated for 10 mins followed by PCP challenge measured after […]. The data set is classed as functional, organism-based.
Data set [5] addresses T3, Muscarinic acetylcholine receptor M1 (Homo sapiens, UniProt P11229).
T3 sequence (P11229 whole entry): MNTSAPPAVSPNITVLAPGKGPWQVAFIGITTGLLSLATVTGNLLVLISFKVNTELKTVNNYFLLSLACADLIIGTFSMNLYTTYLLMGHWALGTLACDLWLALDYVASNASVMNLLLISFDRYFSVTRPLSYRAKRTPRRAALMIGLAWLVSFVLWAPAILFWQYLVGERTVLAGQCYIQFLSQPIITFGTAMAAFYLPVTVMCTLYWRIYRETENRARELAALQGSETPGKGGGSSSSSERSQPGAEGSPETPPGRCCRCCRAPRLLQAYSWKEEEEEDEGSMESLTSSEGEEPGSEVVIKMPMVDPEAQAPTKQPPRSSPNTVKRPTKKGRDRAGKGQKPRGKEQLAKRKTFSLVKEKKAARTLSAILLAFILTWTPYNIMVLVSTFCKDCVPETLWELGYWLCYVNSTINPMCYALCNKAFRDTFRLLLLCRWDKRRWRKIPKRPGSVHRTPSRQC
The experiment in a line: Displacement of [3H]pirenzepine from recombinant human M1 receptor expressed in CHO cell membranes at 1 uM after 60 mins by scintillation counting method relative to control. To be noted: CHO cell membranes expressing recombinant human M1 receptor, probe [3H]pirenzepine. The method in brief:
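Nonspecific binding defined with […]. Filtered on PEI-soaked GF/B and scintillation counted. Expressed as percent inhibition of control specific binding at a single test concentration.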

Data set [6] deals with Rattus norvegicus. The experiment in a line: Antipsychotic activity in Sprague-Dawley rat assessed as inhibition of conditioned avoidance behavior at 1.0 to 2.0 mg/kg, ip administered as single dose measured after 1 hr. The data set is classed as functional, organism-based. The method in brief: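 Male SD rats (150–180 g, 6 per group) trained in automated shuttle-boxes; only rats exceeding 80% avoidance were used. Single i.p. dose of 1.0 or 2.0 mg/kg given 1 h before a 20-trial session. Read-out is percentage of avoidance (mean ± SEM, n = 6), compared with the vehicle group.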

The test system of data set [7] is Rattus norvegicus. The experiment in a line: Cognitive enhancement effect in Sprague-Dawley rat assessed as reversal of PCP-impaired performance by measuring increase in time spent exploring novel object in comparison to familiar object at 0.1 mg/kg, po administered 60 mins prior to test by novel object recognition assay.
A short description of data set [8]: Stability of compound. The data set is classed as physicochemical.
Another data set has as its system CHO. The experiment in a line: Selectivity ratio of Ki for displacement of [3H]spiperone from recombinant human D2L receptor expressed in CHO cell membranes to Ki for displacement of [3H]methyl-spiperone from recombinant human D3 receptor expressed in CHO cell membranes. Put shortly: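 D2L binding: CHO membranes (16 µg protein) with 0.3 nM [3H]methyl-spiperone in 50 mM Tris-HCl pH 7.4, 120 mM NaCl, 10 mM MgCl2, 1 mM EDTA, with butaclamol for nonspecific binding. D3 binding: membranes (8 µg) with 0.3 nM [3H]methyl-spiperone in the same Tris buffer with 5 mM KCl, 5 mM MgCl2, 5 mM EDTA, with (+)butaclamol for nonspecific binding. Both run 60 min at 22 °C, then GF/B filtration. Ki by Cheng–Prusoff; ratio is D2 Ki/D3 Ki.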
In general terms: Displacement assays read how much labelled ligand stays bound in the presence of the test substance.

The target of data set [9] is T4, 5-hydroxytryptamine receptor 1A (Homo sapiens, UniProt P08908).
T4 sequence (P08908 whole entry): T2 sequence (whole entry)
Description: Displacement of [3H]8-OH-DPAT from recombinant human 5-HT1A receptor expressed in HEK293 cell membranes after 60 mins by scintillation counting method.

For data set [10], the target named is T1, 5-hydroxytryptamine receptor 2A. The experiment in a line: Displacement of [3H]ketanserin from recombinant human 5-HT2A receptor expressed in HEK293 cell membranes after 60 mins by scintillation counting method.
A further data set addresses D(3) dopamine receptor (Homo sapiens, UniProt P35462). The experiment in a line: Displacement of [3H]methyl-spiperone from recombinant human D3 receptor expressed in CHO cell membranes after 60 mins by scintillation counting method.
The next data set addresses D(2) dopamine receptor (Homo sapiens, UniProt P14416). The experiment in a line: Displacement of [3H]spiperone from recombinant human D2L receptor expressed in CHO cell membranes after 60 mins by scintillation counting method.

T1 sequence (P28223 whole entry): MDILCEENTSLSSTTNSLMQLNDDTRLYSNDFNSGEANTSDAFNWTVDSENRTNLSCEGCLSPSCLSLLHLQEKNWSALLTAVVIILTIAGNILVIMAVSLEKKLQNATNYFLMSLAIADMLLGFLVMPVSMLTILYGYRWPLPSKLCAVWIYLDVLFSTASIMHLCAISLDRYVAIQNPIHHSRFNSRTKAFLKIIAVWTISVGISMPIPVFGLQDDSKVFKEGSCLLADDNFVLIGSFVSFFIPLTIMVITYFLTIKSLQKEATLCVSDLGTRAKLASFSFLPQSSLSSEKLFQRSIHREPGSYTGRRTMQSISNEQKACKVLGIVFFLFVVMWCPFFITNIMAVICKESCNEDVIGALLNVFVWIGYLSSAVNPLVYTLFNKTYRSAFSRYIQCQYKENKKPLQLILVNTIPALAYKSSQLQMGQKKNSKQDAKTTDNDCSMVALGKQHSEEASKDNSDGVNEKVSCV
Chain of D(2) dopamine receptor (P14416 whole entry): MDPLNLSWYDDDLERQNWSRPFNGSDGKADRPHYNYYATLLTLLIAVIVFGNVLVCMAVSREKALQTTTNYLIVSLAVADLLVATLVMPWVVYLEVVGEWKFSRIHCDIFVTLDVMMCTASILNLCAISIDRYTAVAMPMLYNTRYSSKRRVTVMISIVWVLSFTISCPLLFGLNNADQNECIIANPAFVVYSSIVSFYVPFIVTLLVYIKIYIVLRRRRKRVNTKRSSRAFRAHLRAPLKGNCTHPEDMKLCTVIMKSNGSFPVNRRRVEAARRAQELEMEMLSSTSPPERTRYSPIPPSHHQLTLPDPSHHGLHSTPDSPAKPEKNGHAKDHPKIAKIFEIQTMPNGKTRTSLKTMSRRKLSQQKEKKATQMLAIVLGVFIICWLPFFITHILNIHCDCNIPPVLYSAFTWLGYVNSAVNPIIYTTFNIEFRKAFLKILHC
Chain of D(3) dopamine receptor (P35462 whole entry): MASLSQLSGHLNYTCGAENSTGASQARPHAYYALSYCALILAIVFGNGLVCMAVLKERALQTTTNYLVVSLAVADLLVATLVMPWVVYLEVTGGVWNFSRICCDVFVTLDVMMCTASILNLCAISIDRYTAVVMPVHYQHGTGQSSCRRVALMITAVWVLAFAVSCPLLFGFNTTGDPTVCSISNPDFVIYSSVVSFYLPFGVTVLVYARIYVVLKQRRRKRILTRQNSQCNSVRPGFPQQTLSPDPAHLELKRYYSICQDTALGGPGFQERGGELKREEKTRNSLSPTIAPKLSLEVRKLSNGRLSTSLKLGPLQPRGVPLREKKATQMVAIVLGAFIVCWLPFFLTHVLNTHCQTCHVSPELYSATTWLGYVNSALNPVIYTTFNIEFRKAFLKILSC

As a reminder, the inhibition is the drop in the measured response relative to a control, in per cent. For `CSc1ccc2c(c1)C(N1CCN(C)CC1)Cc1ccccc1S2` (stereo not given), the inhibition in [1] was determined as 100%; in data set [2], 108%.

Turning to `CN(C)C(=O)N[C@H]1CC[C@H](CCN2CCN(c3cccc(Cl)c3Cl)CC2)CC1` [CARIPRAZINE], the results for the Activity result in the data set on Rattus norvegicus [3] and with Rattus norvegicus [4] were “Non-Toxic” and “Dose-dependent effect”, respectively. Also, in data set [5], the inhibition at 1 h, 1 µM was below 20%. In the data set with Rattus norvegicus [6], the inhibition result is “Active”. For the same compound, the result with Rattus norvegicus [7] was Active.

On to `Cc1nc2n(c(=O)c1CCN1CCC(c3noc4cc(F)ccc34)CC1)CCCC2` [RISPERIDONE], for which the Activity result in the data set on Rattus norvegicus [3] is “Non-Toxic”.

The Ki is a measure of affinity in units of concentration, obtained from inhibition or displacement. In the case of `CCOC(=O)N[C@H]1CC[C@H](CCN2CCN(c3nsc4ccccc34)CC2)CC1`, in data set [8], the Stability entry was “Unstable”. For the same compound, the Ratio Ki in the data set on CHO came to 12.2. Also, the inhibitory constant (Ki) in data set [9] was determined as 0.2 nM; in [10] it was 0.53 nM; on D(3) dopamine receptor, 0.058 nM; at D(2) dopamine receptor it was 0.71 nM.

`O=C(Nc1ccccc1)N[C@H]1CC[C@H](CCN2CCN(c3nsc4ccccc34)CC2)CC1`: the Ratio Ki in the data set on CHO was 14.7. For the same compound, the inhibitory constant (Ki) in data set [9] stood at 1.4 nM; in data set [10], 0.21 nM; on D(3) dopamine receptor it was 0.043 nM; at D(2) dopamine receptor, 0.63 nM. Besides, in the data set on Rattus norvegicus [6], the inhibition entry was “Active”.
